These results are taken from PubChem BioAssay AID449757 (Broad Institute, 2010).

Calls of active or inactive are those of the source.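 Rule for the calls: active = compounds whose fitted caspase activation midpoint falls no more than tenfold above the top tested dose; inconclusive = flat fit with activity between 30 and 70 percent, or failed fit; inactive = the rest.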

The subject of the test is MEF Flag-A1-IRES-BIM, caspase-Glo luminescence, 3 h. Nature of the test: caspase activation in A1/BIM-primed MEFs, dose response, A1 (Bcl2A1) inhibitor project, cell-based, alternate construct, luminescence (AID 449757). In short, it runs like this: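 System: Flag-A1-IRES-BIM-primed MEF cells; Doses: 100 nL compound added per well by pin transfer; Times: 3 h at 37 °C, then 1 h detection at room temperature; Measured by: luminescent caspase activity measurement with CaspaseGlo reagent.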
Regarding `CC(C)CC(NC(=O)c1ccc(Cl)cc1)C(=O)OCC(=O)c1ccc2c(c1)NC(=O)CO2` (stereo not drawn), the AC50 is 5.62 µM.
Turning to `COc1cc(/C=C(/C#N)c2nc3ccccc3[nH]2)ccc1OCC(=O)Nc1ccccc1C`, the AC50 was 6.32 µM.
For `CC(C)(C)c1ccc(C(=O)Nc2ccc(O)c3c(=O)cc(-c4cccc(Cl)c4)oc23)cc1`, the AC50 was > 35 µM (inactive).
For `Cc1nn(Cc2ccc(Cl)cc2Cl)c(C)c1NC(=O)Cn1nc([N+](=O)[O-])c(Cl)c1C`, the AC50 is > 35 µM (inactive).
For `COc1ccccc1C(=O)Nc1ccnn1C1CCN(Cc2cn(C)c3ccccc23)CC1`, the AC50 was > 35 µM (inactive).
The figure for `COc1cc(NC(=O)c2cccs2)ccc1NC(=O)c1cc2ccccc2o1` is > 35 µM (inactive); for `COc1ccc(-c2ccc3c(c2)S(=O)(=O)c2cccc(C(=O)NC[C@@H]4CCCO4)c2C3=O)cc1OC` it is > 35 µM (inactive); for `COc1ccccc1-c1cn[nH]c1-c1ccc(OCc2ccccc2)cc1O` it is > 35 µM (inactive).
For the compound `Cc1ccc(S(=O)(=O)c2nnn3c2nc(Nc2cccc(C)c2)c2ccccc23)cc1`, the AC50 is > 35 µM (inactive).
Take `COc1cc(/C=C/[N+](=O)[O-])ccc1OC(=O)c1cccnc1`: the AC50 was 9.63 µM.
Regarding `Nc1nc(F)nc2c1ncn2[C@@H]1O[C@H](CO)[C@@H](O)[C@H]1O`, the AC50 was > 35 µM (inactive).
In the case of `Cc1ccc(C(=O)/C=C\C(=O)c2ccc(C)cc2)cc1`, the AC50 was 36.7 µM.
As for `COc1ccc2c(c1)CCc1c(C(=O)Nc3cc(C)n(Cc4ccc(Cl)cc4)n3)noc1-2`, the AC50 is 21.9 µM.
For the compound `O=C(N=Nc1c(O)[nH]c2ccc([N+](=O)[O-])cc12)c1cc(-c2ccccc2Cl)nc2ccccc12`, the AC50 is > 35 µM (inactive).
On to `Cc1ccc(C#N)c(SCC(=O)Nc2nccs2)n1`, for which the AC50 was > 35 µM (inactive).
In the case of `COc1ccc(C(=O)/C=C/C(=O)N(CC(=O)NC2CCCCC2)Cc2cccs2)c(O)c1`, the AC50 was 24.5 µM.
The figure for `COc1cc(NC(=O)c2ccccc2)c(OC)cc1NC(=O)Cc1ccc(Br)cc1` is > 35 µM (inactive).
Regarding `NS(=O)(=O)c1ccc(N/N=C2/CCCCC2C2CCCCC2)c([N+](=O)[O-])c1` (stereo not drawn), the AC50 is 32.3 µM.
To `N#Cc1c(C(F)(F)F)cc(-c2ccccc2)nc1SCC(=O)Nc1sc2c(c1C#N)CCC2` belongs > 35 µM (inactive).
To `COC(=O)c1ccc2c(c1)C(C)(C)C(/C=C/c1ccccc1O)=[N+]2C` belongs 11.3 µM; to `CCOc1ccc(N2C(=O)/C(=C\c3ccc(O)c(OC)c3)S(=O)(=O)C2c2cccc([N+](=O)[O-])c2)cc1` (stereo not drawn), > 35 µM (inactive).
The figure for `Cc1ccc(NC(=O)CSc2nc3nc(C)c(Br)cc3[nH]2)cc1F` is > 35 µM (inactive); for `CC1=NNC(=O)/C1=C\c1cn(-c2ccccc2)nc1-c1cccs1` it is 14.2 µM.
Regarding `COc1ccc(C2CC(c3c(O)cc(C)oc3=O)=NCCS2)c(OC)c1` (stereo not drawn), the AC50 is > 35 µM (inactive).
Take `COc1cc(/C=C(/C#N)c2nc3ccccc3[nH]2)ccc1OCC(=O)Nc1ccccc1C(C)C`: the AC50 is 16.1 µM.
The figure for `COc1ccc(Cn2c(SCc3ccc(C)cc3)nc3cc(OC)c(OC)cc3c2=N)cc1Cl` is > 35 µM (inactive).
For `COc1ccc(S(=O)(=O)N2CC(O)CC2C(=O)OCC(=O)Nc2ccc(Cl)cn2)cc1` (stereo not drawn), the AC50 was > 35 µM (inactive).
The figure for `COc1ccc(-c2nc(NC(=O)c3n[nH]c(=O)c4ccccc34)sc2C)cc1` is > 35 µM (inactive).
The figure for `CN(c1ccccc1)c1ccc(/C=C/[N+](=O)[O-])cc1` is 10.2 µM.
Regarding `O=C(NCc1ccccc1Br)c1cccc2c1C(=O)c1ccc(-c3ccc(OC(F)(F)F)cc3)cc1S2(=O)=O`, the AC50 is > 35 µM (inactive).
With `Cc1ccc(C)c(S(=O)(=O)NCC(=O)Nc2sc3c(c2C(N)=O)CCC(C)C3)c1` (stereo not drawn), the AC50 is > 35 µM (inactive).
Consider `O=C(Oc1cccc(/C=N/Nc2nc(Nc3ccccc3)nc(N3CCOCC3)n2)c1)c1ccco1`, for which the AC50 was > 35 µM (inactive).
Take `CC(=O)OC(C)(C)/C=C/C(=O)[C@](C)(O)C1[C@H](O)C[C@@]2(C)C3CC=C4C(C[C@H](O)C(=O)C4(C)C)[C@]3(C)C(=O)C[C@]12C` (stereo partly drawn): the AC50 is > 35 µM (inactive).
`COc1ccccc1CCNC(C)CCc1ccc(O)cc1` (stereo not drawn): the AC50 is > 35 µM (inactive).
Turning to `CCOc1cc(/C=C2/C(=N)N3C=CSC3=NC2=O)ccc1OCCCOc1ccccc1C`, the AC50 is 35.4 µM.
With `C=C1CCc2c([nH]c3ccc(OCC(C)C)cc23)C1=O`, the AC50 was 8.5 µM.
To `O=C(NC1CCCC1)c1cccc2c1C(=O)c1ccc(/C=C/c3ccccc3)cc1S2(=O)=O` belongs 7.48 µM.
In the case of `O=C(NCCc1ccccc1)C(c1cccs1)N(C(=O)CCl)c1ccc(Cl)cc1` (stereo not drawn), the AC50 was 13.3 µM.
Turning to `Cc1ccc2nc(N(CCCN(C)C)C(=O)c3ccc(S(=O)(=O)N4CCc5ccccc5C4)cc3)sc2c1`, the AC50 was > 35 µM (inactive).
Regarding `Cc1cc(C)cc(Cn2ncc(Cl)c(Cl)c2=O)c1`, the AC50 is > 35 µM (inactive).
On to `COc1ccc(OC[C@@H](O)CNC(=O)c2cccc3c2C(=O)c2ccc(-c4ccc(F)cc4OCc4ccccc4)cc2S3(=O)=O)cc1`, for which the AC50 was > 35 µM (inactive).
The figure for `CC1=NNC(=O)/C1=C\c1cn(-c2ccccc2)nc1-c1ccccc1` is 10.4 µM.
For the compound `COc1ccc(NC(=O)c2cccc3c2C(=O)c2ccc(-c4ccc(F)cc4OCc4ccccc4)cc2S3(=O)=O)cc1`, the AC50 is > 35 µM (inactive).
For the compound `O=C(COc1ccc(/C=N/NC(=O)c2cc3ccccc3o2)cc1Cl)Nc1ccccc1`, the half-maximal activity concentration (AC50) is 9.15 µM.
As to `CCC1CCCCN1S(=O)(=O)c1ccc(NC(=O)c2nc(S(C)(=O)=O)ncc2Cl)cc1` (stereo not drawn), the AC50 was 3.73 µM.
For `COc1ccc(-c2c(C#N)c(N)nc(Sc3ccc(Cl)cc3)c2C#N)cc1`, the AC50 is > 35 µM (inactive).
To `Cc1cccc(Nc2nc(N)c([N+](=O)[O-])c(N3CCCC(C)C3)n2)c1` (stereo not drawn) belongs > 35 µM (inactive).
Regarding `CCOc1cc(/C=N/Nc2cc(C)nc(-n3nc(C)cc3C)n2)ccc1O`, the AC50 was > 35 µM (inactive).
`Cc1ccc(C(=O)COC(=O)c2ccc3c(c2)C(=O)N(c2cccc4ncccc24)C3=O)cc1`: the AC50 is 36.1 µM.
On to `O=S1(=O)CCOC[C@H](CC2CCCCC2)N1Cc1cccc(Cl)c1`, for which the AC50 was > 35 µM (inactive).
For `CCOC(=O)c1sc(NC(=O)CSc2nc(C)cc(C)c2C#N)c(C#N)c1C`, the AC50 is > 35 µM (inactive).
As for `O=c1c(Cl)c(Cl)cnn1Cc1ccccc1Cl`, the AC50 was > 35 µM (inactive).
For the compound `COc1ccc(C2Nc3ccc4ccccc4c3-c3c2c(=O)oc2ccccc32)cc1` (stereo not drawn), the AC50 was 14.9 µM.
Regarding `CC[C@H]1CN2CCc3cc(OC)c(OC)cc3[C@@H]2C[C@@H]1C[C@H]1NCCc2cc(OC)c(OC)cc21`, the AC50 is > 35 µM (inactive).
`C#CC(=O)N(c1cc(OC)ccc1OC)C(C(=O)NC1CCCC1)c1cccs1` (stereo not drawn): the AC50 was > 35 µM (inactive).
Regarding `CCOc1cccc(C(=O)Nc2cccc(-c3nnc(-c4ccc(C)cc4)o3)c2)c1`, the AC50 was 8.37 µM.
In the case of `CC1CC(C)CN(C(=O)c2ccc(-c3ccc([N+](=O)[O-])cc3)o2)C1` (stereo not drawn), the AC50 is > 35 µM (inactive).
Turning to `O=C1/C(=C\c2c(NCCOCCO)nc3ccccn3c2=O)SC(=S)N1Cc1ccco1`, the AC50 is > 35 µM (inactive).

One may read the AC50 as the concentration at which the activity in the assay is half-maximal.
